FGF22 binding – FGF22 (human) thermal shift binding; AID 651658; activity (Tm shift, normalised), % at 9.99 µM; recombinant FGF22 thermal shift, SYPRO orange fluorescence; percent of sucrose octasulfate shift, DMSO zero; actives 1.5% (n = 340,000);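 active = mean Tm shift, scaled 0 neutral to 100 positive control, at about 1.3% or above, every replicate too, limit read from the data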
Target sequence (Q9HCT0 whole entry, looked up): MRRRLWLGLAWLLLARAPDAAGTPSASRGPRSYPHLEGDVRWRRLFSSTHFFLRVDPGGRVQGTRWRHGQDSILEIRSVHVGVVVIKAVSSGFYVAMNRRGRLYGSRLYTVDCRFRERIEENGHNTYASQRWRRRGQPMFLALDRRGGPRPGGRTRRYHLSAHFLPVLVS
F508del corr – CFTR F508del correction in bronchial cells; actives 0.36% (n = 350,000); CFBE cells, YFP halide quenching; stimulated with forskolin plus potentiator P3; % fluorescence drop versus neutral controls; activity (quench increase), % at 7.58 µM;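 active = mean added fluorescence quench of at least 8% versus neutral control, with both replicates also reaching 8%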;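 note: cells transiently co-express mutant CFTR-F508del with the halide-sensitive YFP; corrector assay measuring rescue of mutant channel to the surface after 24 h compound exposure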
dFosB activator – activators of mouse delta FosB homodimer; P13346; purified delta FosB, TAMRA-CDK5 oligo fluorescence polarization; percent of positive-control signal above neutral wells; activation, % at 25 µM; actives 0.99% (n = 340,000);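 active = mean activation above about 17%, with every replicate also reaching it, limit read from the data, passing the limit was not always enough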
Target sequence (P13346 whole entry, looked up): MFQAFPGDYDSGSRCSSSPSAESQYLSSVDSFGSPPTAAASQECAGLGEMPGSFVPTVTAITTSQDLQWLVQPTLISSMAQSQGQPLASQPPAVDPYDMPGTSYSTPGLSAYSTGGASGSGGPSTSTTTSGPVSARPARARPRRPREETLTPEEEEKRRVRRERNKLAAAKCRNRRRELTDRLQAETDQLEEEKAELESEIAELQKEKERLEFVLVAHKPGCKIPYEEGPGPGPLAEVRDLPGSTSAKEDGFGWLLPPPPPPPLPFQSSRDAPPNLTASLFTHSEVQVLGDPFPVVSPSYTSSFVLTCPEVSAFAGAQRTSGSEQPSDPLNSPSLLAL
S100A4 MyoIIA – S100A4-myosin IIA interaction inhibition; P26447; S100A4/TAMRA-MyoIIA peptide fluorescence polarization; inhibition, % at 10.7 µM; actives 0.14% (n = 360,000); AID 652163;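 active = mean inhibition of at least 70% across replicates, with every replicate also reaching that level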
Target sequence (P26447 whole entry, looked up): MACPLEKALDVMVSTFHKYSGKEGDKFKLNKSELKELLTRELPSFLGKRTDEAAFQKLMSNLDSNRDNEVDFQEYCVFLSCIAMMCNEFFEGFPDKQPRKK
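incubation = readout 5 min after mixing, signal stable up to 60 min | system = S100A4 monomer protein | buffer or medium = HEPES pH 7.2 with CaCl2, KCl, NaCl, DTT, Triton | benchmarks = neutral control DMSO, positive control TFP | also added = fluorescent myosin IIA peptide, 5 nM | compound dosing = one concentration per compound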
Active calls of the source: *. Compounds with a hit are over-represented: about 2.2% of the library has one in this group of screens.

How did O=C(C[C@H]1CC[C@H](NC(=O)C2CCC2)[C@@H](CO)O1)NC1CCC1 do in these assays?
FGF22 binding: -0.3; F508del corr: -3.8; S100A4 MyoIIA: 11.0

Results for COc1ccc(NC(=O)N[C@@H]2CC[C@H](CCn3cc(-c4ccc(F)cc4)nn3)O[C@@H]2CO)cc1 ?
FGF22 binding: -0.3; F508del corr: 3.4; S100A4 MyoIIA: -3.2

What do the screens show for `CCOC(=O)N/N=C/c1c(F)c(F)c(F)c(F)c1F`?
FGF22 binding: 44.4*; F508del corr: 1.0; dFosB activator: 8.1; S100A4 MyoIIA: -0.5

How did CCCOCCOC(=O)c1[nH]c2c(c1C)C(=O)CC(c1cc(OC)ccc1OC)C2 (configuration not stated) do in these assays?
FGF22 binding: -0.2; F508del corr: 9.6*; dFosB activator: -7.4; S100A4 MyoIIA: 5.3

Results for O=C(O)c1ccccc1C(=O)N1N=C2/C(=C/c3cccc([N+](=O)[O-])c3)CCCC2C1c1cccc([N+](=O)[O-])c1 (configuration not stated) ?
FGF22 binding: 2.3*; F508del corr: 1.7; dFosB activator: -7.5; S100A4 MyoIIA: -0.9

Results for CCCN(C(=O)CSc1nnnn1C)C1CCS(=O)(=O)C1 (configuration not stated) ?
FGF22 binding: 42.9*; F508del corr: -1.9; dFosB activator: 0.6; S100A4 MyoIIA: -1.3

Results for COCCCn1c(SCC(=O)c2c(N)n(C3CC3)c(=O)[nH]c2=O)nnc1-c1ccccc1Cl ?
FGF22 binding: 0.0; S100A4 MyoIIA: -1.4

What do the screens show for `O=C(Cn1ccc(=O)[nH]c1=O)Nc1ccc(O)c([N+](=O)[O-])c1`?
FGF22 binding: 43.2*; F508del corr: -1.3; dFosB activator: -6.9; S100A4 MyoIIA: -1.3

How did C[C@@H]1CCCCO[C@H](CN(C)C(=O)Nc2ccc(C(F)(F)F)cc2)[C@H](C)CN([C@H](C)CO)C(=O)c2cc(NS(C)(=O)=O)ccc2O1 do in these assays?
FGF22 binding: -1.3; F508del corr: 2.0; S100A4 MyoIIA: -6.0

How did C[C@@H]1CN([C@H](C)CO)C(=O)c2cc(NC(=O)Nc3ccc4c(c3)OCO4)ccc2O[C@@H](C)CCCCO[C@H]1CN(C)S(=O)(=O)c1ccc(Cl)cc1 do in these assays?
FGF22 binding: 0.0; F508del corr: 0.3; S100A4 MyoIIA: 1.9

How did O=C(Cc1ccccn1)NCC[C@H]1CC[C@H](NC(=O)Nc2ccc(C(F)(F)F)cc2)[C@H](CO)O1 do in these assays?
FGF22 binding: 0.0; F508del corr: 21.7*; S100A4 MyoIIA: -5.2

What do the screens show for `CCCCSc1n[nH]c(=S)c2nc[nH]c12`?
FGF22 binding: 43.0*; F508del corr: 2.5; dFosB activator: 0.3; S100A4 MyoIIA: -0.8

Results for CCC(=O)N1CC2(CCN(Cc3ccc(F)cc3)CC2)c2c(n(C)c3cc(OC)ccc23)[C@H]1CO ?
FGF22 binding: 0.2; F508del corr: 1.3; S100A4 MyoIIA: 0.3

Results for CC(C)N1C(=O)[C@@]2(Cc3ccccc31)c1ccccc1C(=O)N(Cc1ccccc1)[C@H]2c1ccc(CO)cc1 ?
FGF22 binding: 0.1; F508del corr: -0.2; S100A4 MyoIIA: 2.4

What do the screens show for `CCOC(=O)C1=C(C)Nc2ccccc2N=C1NC(=O)/C=C/c1ccc(OC)cc1OC`?
FGF22 binding: 43.5*; F508del corr: 0.1; dFosB activator: -5.8; S100A4 MyoIIA: -2.7

What do the screens show for `O=C(CN1CCOc2ccccc21)NCc1ccc(Cl)cc1`?
FGF22 binding: 0.0; F508del corr: 9.2*; dFosB activator: -6.8; S100A4 MyoIIA: 9.0

How did O=S(=O)(Nc1cccc(Cl)c1)c1cccc(-n2cnnn2)c1 do in these assays?
FGF22 binding: 43.8*; F508del corr: 0.9; dFosB activator: 0.1; S100A4 MyoIIA: -2.2

Results for COc1ccc(C(=O)N/C(=C\c2cccc([N+](=O)[O-])c2)C(=O)Nc2cccc(C(=O)O)c2)cc1 ?
FGF22 binding: 42.9*; F508del corr: -2.3; dFosB activator: -11.0; S100A4 MyoIIA: 2.0

How did COc1cccc(CNC(=O)C[C@H]2CC[C@H](NC(C)=O)[C@@H](CO)O2)c1 do in these assays?
FGF22 binding: -0.2; F508del corr: -5.2; S100A4 MyoIIA: -0.9

What do the screens show for `Oc1ccc(Nc2nc(NCC3CCCO3)c3ccccc3n2)cc1` (configuration not stated)?
dFosB activator: 14.8

How did COCC(=O)Nc1ccc2c(c1)C(=O)N(C)[C@@H]1CC[C@@H](CC(=O)NCc3ccc(OC)cc3)O[C@H]1CO2 do in these assays?
FGF22 binding: 0.0; F508del corr: 0.3

Results for O=C(NCC[C@@H]1CC[C@@H](NS(=O)(=O)Cc2ccccc2)[C@@H](CO)O1)C1CCC1 ?
FGF22 binding: -0.2; F508del corr: 1.2; S100A4 MyoIIA: 5.3

What do the screens show for `O=S(=O)([N-]c1nc2ccccc2nc1-[n+]1ccccc1)c1ccccc1`?
dFosB activator: 2.7

Results for Cn1ccnc1Sc1ccccc1[N+](=O)[O-] ?
FGF22 binding: 43.3*; F508del corr: -1.4; dFosB activator: -0.4; S100A4 MyoIIA: 2.5

Results for C[C@H](CO)N1C[C@H](C)[C@@H](CN(C)C(=O)CCC(F)(F)F)OCCCC[C@H](C)Oc2ccc(NC(=O)Cc3ccccc3)cc2C1=O ?
FGF22 binding: 0.2; F508del corr: -1.8; S100A4 MyoIIA: -43.7

Results for Cc1cccc(CSCCNC(=O)CCSc2ccccc2)c1 ?
FGF22 binding: 44.0*; F508del corr: -1.3; dFosB activator: -3.4; S100A4 MyoIIA: -0.6

Results for CCOC(=O)c1sc(NC(=O)CSc2nnnn2-c2ccc(C)cc2C)nc1C ?
dFosB activator: 13.7

How did Cc1ccc2nc(C)cc(C(=O)OCC(=O)Nc3c(C)n(C)n(-c4ccccc4)c3=O)c2c1 do in these assays?
FGF22 binding: 43.4*; F508del corr: 0.2; dFosB activator: -7.5; S100A4 MyoIIA: -5.8

What do the screens show for `O=C(NNC(=O)c1n[nH]c(=O)c2ccccc12)c1ccc(Br)cc1`?
FGF22 binding: 0.0; F508del corr: -2.2; dFosB activator: 0.8; S100A4 MyoIIA: -1.4

What do the screens show for `Fc1ccc(-c2nc3c(-c4ccc(F)cc4)cnn3cc2CCN2CCOCC2)cc1`?
FGF22 binding: 42.9*; F508del corr: -2.0; dFosB activator: -2.1; S100A4 MyoIIA: 3.5

Results for CCCCN1C(=O)C(CC(=O)NCCCN(C)C)CC(C(=O)N(C(C)C)C(C)C)=C1C (configuration not stated) ?
FGF22 binding: 0.1; F508del corr: 0.7; S100A4 MyoIIA: 6.4

How did Cc1cccc(NC(=O)CSc2nnc(-c3n[nH]c4ccccc34)o2)c1 do in these assays?
FGF22 binding: 0.5; dFosB activator: 8.6; S100A4 MyoIIA: 0.9

Screening results deposited in PubChem BioAssay by Broad Institute.
